{"data": "Published values collected from several papers", "organism": "Staphylococcus aureus", "note": "Each line is one published result; the experiments were not run side by side."}
{"Structure (SMILES)": "O=C(O)c1cn(C2CC2)c2cc(N3CCNCC3)c(F)cc2c1=O", "assay": "microbial growth, broth dilution", "system": "ATCC43300 MRSA", "setting": "drug-resistant strain", "measurement": "MIC", "value": "16 µg/mL"}
{"Structure (SMILES)": "CC1(C)CC[C@]2(C(=O)O)CC[C@]3(C)C(=CC[C@@H]4[C@@]5(C)CC[C@H](O)C(C)(C)[C@@H]5CC[C@]43C)[C@@H]2C1", "assay": "microbial growth", "system": "USA400", "measurement": "MIC", "value": "256 µg/mL"}
{"Structure (SMILES)": "CCOC(=O)C1=C(C)N2NC(c3ccccc3O)N(C(Cc3c[nH]c4ccccc34)C(=O)O)C2=NC1c1ccc(Cl)cc1 (centres unmarked)", "assay": "microbial killing", "setting": "drug-resistant strain", "measurement": "MBC", "value": "100 µg/mL"}
{"Structure (SMILES)": "O[C@]12C=C(c3nccc4c3[nH]c3ccccc34)[C@@H]3CCN(CCCC/C=C\\CC1)C[C@@]31C[C@@H]3/C=C\\CCCCN3[C@H]12", "assay": "microbial growth", "system": "MRSA", "setting": "drug-resistant strain", "measurement": "IC50", "value": "0.7 µg/mL"}
{"Structure (SMILES)": "O=C(Sc1cccccc1=O)c1ccccc1", "assay": "microbial growth, broth dilution", "system": "ATCC29213", "measurement": "MIC80", "value": "13.2 µM"}
{"Structure (SMILES)": "CN[C@H](CC(C)C)C(=O)N[C@H]1C(=O)N[C@@H](CC(N)=O)C(=O)N[C@H]2C(=O)N[C@H]3C(=O)N[C@H](C(=O)N[C@H](C(=O)O)c4cc(O)cc(O)c4-c4cc3ccc4O)[C@H](O)c3ccc(c(Cl)c3)Oc3cc2cc(c3O[C@@H]2O[C@H](CO)[C@@H](O)[C@H](O)[C@H]2O[C@H]2C[C@](C)(N)[C@H](O)[C@H](C)O2)Oc2ccc(cc2Cl)[C@H]1O", "assay": "microbial killing, broth dilution", "system": "NRS107", "measurement": "MBC", "value": "1 µM"}
{"Structure (SMILES)": "Fc1cccc(Cl)c1-c1nc2ccccc2[nH]1", "assay": "microbial growth, broth dilution", "system": "ATCC43300 MRSA", "setting": "drug-resistant strain", "measurement": "MIC", "value": "128 µg/mL"}
{"Structure (SMILES)": "COC(=O)c1cc(-c2cccc(NC(=O)Nc3ccc(OC)cc3)c2)on1", "assay": "microbial growth, broth dilution", "system": "ATCC29213", "measurement": "MIC", "value": "> 64 µg/mL"}
{"Structure (SMILES)": "Cc1ccc2nc(-c3ccco3)n(Cc3ccccc3)c2c1", "assay": "microbial growth, broth dilution", "system": "ATCC43300 MRSA", "setting": "drug-resistant strain", "measurement": "MIC", "value": "128 µg/mL"}
{"Structure (SMILES)": "O=C(O)c1cn(C2CC2)c2cc(N3CCNCC3)c(F)cc2c1=O", "assay": "microbial killing", "measurement": "MBC", "value": "19 µM"}
{"Structure (SMILES)": "COC(=O)c1cc(-c2cccc(NC(=O)Nc3ccc(Cl)c(C(F)(F)F)c3)c2)on1", "assay": "microbial growth, broth dilution", "system": "ATCC29213", "measurement": "MIC", "value": "> 64 µg/mL"}
{"Structure (SMILES)": "O=C(O)c1cn(C2CC2)c2cc(N3CCNCC3)c(F)cc2c1=O", "assay": "microbial growth", "system": "ATCC29213", "measurement": "IC50", "value": "0.13 µg/mL"}
{"Structure (SMILES)": "COC(=O)c1cc(-c2cccc(NC(=S)Nc3ccc(F)cc3)c2)on1", "assay": "microbial growth, broth dilution", "system": "ATCC29213", "measurement": "MIC", "value": "> 64 µg/mL"}
{"Structure (SMILES)": "O=C(O)c1cn(C2CC2)c2cc(N3CCNCC3)c(F)cc2c1=O", "assay": "microbial growth", "system": "SG511", "setting": "5 µg/mL, 20 h", "measurement": "inhibition zone", "value": "25 mm"}
{"Structure (SMILES)": "COC(=O)c1cc(-c2cccc(NC(=O)Nc3cccc(Cl)c3)c2)on1", "assay": "microbial growth, broth dilution", "system": "ATCC29213", "measurement": "MIC", "value": "> 64 µg/mL"}
{"Structure (SMILES)": "COc1ccc(-c2nc3ccccc3[nH]2)cc1OC", "assay": "microbial growth, broth dilution", "system": "ATCC43300 MRSA", "setting": "drug-resistant strain", "measurement": "MIC", "value": "256 µg/mL"}
{"Structure (SMILES)": "COC(=O)c1cc(-c2cccc(NC(=S)Nc3ccccc3)c2)on1", "assay": "microbial growth, broth dilution", "system": "ATCC29213", "measurement": "MIC", "value": "> 64 µg/mL"}
{"Structure (SMILES)": "CCOc1ccc(-c2nc3ccccc3[nH]2)cc1", "assay": "microbial growth, broth dilution", "system": "ATCC43300 MRSA", "setting": "drug-resistant strain", "measurement": "MIC", "value": "512 µg/mL"}
{"Structure (SMILES)": "COC(=O)c1cc(-c2cccc(NC(=S)Nc3ccc(F)c(Cl)c3)c2)on1", "assay": "microbial growth, broth dilution", "system": "ATCC29213", "measurement": "MIC", "value": "> 64 µg/mL"}
{"Structure (SMILES)": "Cc1ccc2nc(-c3ccc([N+](=O)[O-])cc3)n(Cc3ccc(Cl)cc3)c2c1", "assay": "microbial growth, broth dilution", "system": "ATCC43300 MRSA", "setting": "drug-resistant strain", "measurement": "MIC", "value": "8 µg/mL"}
